Experiments:
SW-620 = test: Cytotoxicity against human SW620 cells after 48 hrs by SRB assay; type: functional; conditions: SW-620, 48 h
Summary of the method: (§1)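 NCI 60-cell screen. Cells grew 24 h (37 °C, 5% CO2) before compound was added. Compounds were in DMSO and diluted in medium with gentamicin, then tested at five levels (100, 10, 1.0, 0.1, 0.01 µM) with 48 h continuous exposure. Adherent cells were fixed with TCA (10% final) and stained with 0.4% SRB, absorbance read at 515 nm. A time-zero plate was included. LC50 is the concentration giving 50% loss of protein relative to time zero.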

DU-145 = test: Cytotoxicity against human DU145 cells after 48 hrs by SRB assay; type: functional; conditions: DU-145, 48 h
Summary of the method: (§2)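 NCI 60-cell-line screen. Cells preincubated 24 h at 37 °C, 5% CO2; time-zero plates TCA-fixed. Compounds dissolved in DMSO and tested at five concentrations (100, 10, 1.0, 0.1, 0.01 µM) for 48 h continuous exposure. Adherent cells fixed with cold TCA (10% final), then SRB stained; absorbance at 515 nm. GI50, TGI and LC50 calculated from growth relative to time-zero and untreated controls.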

SK-MEL-28 = test: Cytotoxicity against human SK-MEL-28 cells after 48 hrs by SRB assay; type: functional; conditions: SK-MEL-28, 48 h; for CC50: read-out: LC50 (the source's name); summary of the method: as §2
SNB-75 = test: Cytotoxicity against human SNB75 cells after 48 hrs by SRB assay; type: functional; conditions: SNB-75, 48 h; summary of the method: as §1
Hs-578T = test: Cytotoxicity against human Hs578T cells after 48 hrs by SRB assay; type: functional; summary of the method: as §2
[1] = Cytotoxicity against human EKVX cells after 48 hrs by SRB assay; type: functional; summary of the method: as §2
A498 = test: Cytotoxicity against human A498 cells after 48 hrs by SRB assay; type: functional; conditions: A498, 48 h; for CC50: read-out: LC50 (the source's name); summary of the method: as §2
ACHN = test: Cytotoxicity against human ACHN cells after 48 hrs by SRB assay; type: functional; conditions: for CC50: read-out: LC50 (the source's name); summary of the method: as §2
MCF7 = test: Cytotoxicity against human MCF7 cells after 48 hrs by SRB assay; type: functional; conditions: MCF7, 48 h; for CC50: read-out: LC50 (the source's name); summary of the method: as §2
OVCAR-3 = test: Cytotoxicity against human OVCAR3 cells after 48 hrs by SRB assay; type: functional; conditions: OVCAR-3, 48 h; summary of the method: as §2
SNB-19 = test: Cytotoxicity against human SNB19 cells after 48 hrs by SRB assay; type: functional; conditions: SNB-19, 48 h; summary of the method: as §1
UO-31 = test: Cytotoxicity against human UO31 cells after 48 hrs by SRB assay; type: functional; conditions: UO-31, 48 h; summary of the method: as §1
MDA-MB-231 = test: Cytotoxicity against human MDA-MB-231 cells after 48 hrs by SRB assay; type: functional; conditions: MDA-MB-231, 48 h; summary of the method: as §2
K562 = test: Cytotoxicity against human K562 cells after 48 hrs by SRB assay; type: functional; conditions: K562, 48 h; summary of the method: as §2
HOP-62 = test: Cytotoxicity against human HOP62 cells after 48 hrs by SRB assay; type: functional; conditions: HOP-62, 48 h; summary of the method: as §2
CCRF-CEM = test: Cytotoxicity against human CCRF-CEM cells after 48 hrs by SRB assay; type: functional; summary of the method: as §2
HOP-92 = test: Cytotoxicity against human HOP92 cells after 48 hrs by SRB assay; type: functional; conditions: HOP-92, 48 h; summary of the method: as §2
PC-3 = test: Cytotoxicity against human PC3 cells after 48 hrs by SRB assay; type: functional; conditions: PC-3, 48 h; summary of the method: as §2
UACC-257 = test: Cytotoxicity against human UACC257 cells after 48 hrs by SRB assay; type: functional; conditions: UACC-257, 48 h; summary of the method: as §1
OVCAR-4 = test: Cytotoxicity against human OVCAR4 cells after 48 hrs by SRB assay; type: functional; conditions: OVCAR-4, 48 h; summary of the method: as §2
[2] = Toxicity in RBC (unknown origin) assessed as hemolysis after 48 hrs at 20 to 80 ug/ml by spectrophotometry; type: cell-based, Erythrocyte; conditions: red blood cells (RBC); read-out: Activity
Summary of the method: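 Red blood cells at 5% hematocrit in RPMI 1640 exposed to 20, 40 and 80 µg/mL for 48 h at 37 °C; free hemoglobin read spectrophotometrically at 542 nm.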

NCI-H23 = test: Cytotoxicity against human NCI-H23 cells after 48 hrs by SRB assay; type: functional; conditions: NCI-H23, 48 h; for CC50: read-out: LC50 (the source's name); summary of the method: as §2
HL-60(TB) = test: Cytotoxicity against human HL-60(TB) cells after 48 hrs by SRB assay; type: functional; conditions: HL-60, 48 h; summary of the method: as §2
786-0 = test: Cytotoxicity against human 786-0 cells after 48 hrs by SRB assay; type: functional; conditions: 786-0, 48 h; summary of the method: as §2
OVCAR-5 = test: Cytotoxicity against human OVCAR5 cells after 48 hrs by SRB assay; type: functional; conditions: OVCAR-5, 48 h; summary of the method: as §2
MOLT-4 = test: Cytotoxicity against human MOLT4 cells after 48 hrs by SRB assay; type: functional; conditions: MOLT-4, 48 h; summary of the method: as §2
TK-10 = test: Cytotoxicity against human TK10 cells after 48 hrs by SRB assay; type: functional; conditions: TK-10, 48 h; summary of the method: as §1
NCI-H322M = test: Cytotoxicity against human NCI-H322M cells after 48 hrs by SRB assay; type: functional; summary of the method: as §2

Compound: COc1cc(C2CC(c3cccc(Nc4ccnc5cc(Cl)ccc45)c3)=NN2C=O)cc(OC)c1OC (stereo not drawn)
- GI50 (SW-620): 0.47 µM
- LC50 (SW-620): > 100 µM
- GI50 (DU-145): 2.68 µM
- LC50 (concentration killing 50% of cells) (DU-145): > 100 µM
- GI50 (SK-MEL-28): 1.02 µM
- CC50 (SK-MEL-28): 97.1 µM
- GI50 (SNB-75): 0.38 µM
- LC50 (50% net cell kill) (SNB-75): 51 µM
- GI50 (Hs-578T): 0.68 µM
- LC50 (50% net cell kill) (Hs-578T): > 100 µM
- GI50 [1]: 0.98 µM
- LC50 [1]: > 100 µM
- GI50 (A498): 0.29 µM
- CC50 (A498): > 100 µM
- GI50 (ACHN): 1.27 µM
- CC50 (ACHN): > 100 µM
- GI50 (MCF7): 0.37 µM
- CC50 (MCF7): > 100 µM
- GI50 (OVCAR-3): 0.52 µM
- LC50 (OVCAR-3): 6.06 µM
- GI50 (SNB-19): 3.42 µM
- LC50 (SNB-19): > 100 µM
- GI50 (UO-31): 1.3 µM
- LC50 (UO-31): > 100 µM
- GI50 (MDA-MB-231): 1.6 µM
- LC50 (concentration killing 50% of cells present at time zero) (MDA-MB-231): > 100 µM
- GI50 (K562): 0.43 µM
- LC50 (concentration killing 50% of cells) (K562): > 100 µM
- GI50 (HOP-62): 1.12 µM
- LC50 (50% lethal concentration) (HOP-62): 66.5 µM
- GI50 (CCRF-CEM): 0.65 µM
- LC50 (concentration killing 50% of cells relative to time zero) (CCRF-CEM): > 100 µM
- GI50 (HOP-92): 2.75 µM
- LC50 (concentration killing 50% of cells) (HOP-92): > 100 µM
- GI50 (PC-3): 1.46 µM
- LC50 (PC-3): > 100 µM
- GI50 (UACC-257): 1.4 µM
- LC50 (UACC-257): > 100 µM
- GI50 (OVCAR-4): 1.13 µM
- LC50 (OVCAR-4): > 100 µM
- hemolysis at 48 h [2]: 3.4%
- GI50 (NCI-H23): 1.38 µM
- CC50 (NCI-H23): > 100 µM
- GI50 (HL-60(TB)): 0.26 µM
- CC50 (HL-60(TB); read-out: LC50 (the source's name)): 3.97 µM
- GI50 (786-0): 0.84 µM
- LC50 (786-0): 76.3 µM
- GI50 (OVCAR-5): 4.32 µM
- LC50 (OVCAR-5): > 100 µM
- GI50 (MOLT-4): 0.59 µM
- LC50 (MOLT-4): > 100 µM

Compound: COc1cccc2c1C(=O)c1c(O)c3c(c(O)c1C2=O)C[C@@](O)(C(=O)CO)C[C@@H]3O[C@H]1C[C@H](N)[C@H](O)[C@H](C)O1 [DOXORUBICIN]
- GI50 (SW-620): 0.09 µM
- GI50 (TK-10): 0.18 µM
- GI50 (DU-145): 0.11 µM
- GI50 (SK-MEL-28): 0.21 µM
- CC50 (SK-MEL-28): 15.9 µM
- GI50 (SNB-75): 0.07 µM
- GI50 (Hs-578T): 0.33 µM
- GI50 (NCI-H322M): 0.54 µM
- GI50 [1]: 0.41 µM
- GI50 (A498): 0.1 µM
- CC50 (A498): 1.9 µM
- GI50 (ACHN): 0.08 µM
- CC50 (ACHN): 100 µM
- GI50 (MCF7): 0.03 µM
- CC50 (MCF7): 51.3 µM
- GI50 (OVCAR-3): 0.39 µM
- GI50 (SNB-19): 0.04 µM
- GI50 (UO-31): 0.49 µM
- GI50 (MDA-MB-231): 0.51 µM
- GI50 (K562): 0.19 µM
- GI50 (HOP-62): 0.07 µM
- GI50 (CCRF-CEM): 0.08 µM
- GI50 (HOP-92): 0.1 µM
- GI50 (PC-3): 0.32 µM
- GI50 (UACC-257): 0.14 µM
- GI50 (OVCAR-4): 0.37 µM
- GI50 (NCI-H23): 0.15 µM
- CC50 (NCI-H23): 13.2 µM
- GI50 (HL-60(TB)): 0.12 µM
- GI50 (786-0): 0.13 µM
- GI50 (OVCAR-5): 0.41 µM
- GI50 (MOLT-4): 0.03 µM

Source: ChEMBL document CHEMBL2417469, “Synthesis of novel analogs of 2-pyrazoline obtained from [(7-chloroquinolin-4-yl)amino]chalcones and hydrazine as potential antitumor and antimalarial agents” (Eur J Med Chem, 2013)
